Assay results reported in ChEMBL document CHEMBL1287728, “Potent and highly selective DP1 antagonists with 2,3,4,9-tetrahydro-1H-carbazole as pharmacophore” (Bioorg Med Chem Lett, 2010).

What was measured:
[1] = biological target: T1, Prostaglandin D2 receptor (Homo sapiens, UniProt Q13258); assay: Antagonist activity at prostanoid DP1 receptor; assay type: functional
T1 sequence (Q13258 whole entry): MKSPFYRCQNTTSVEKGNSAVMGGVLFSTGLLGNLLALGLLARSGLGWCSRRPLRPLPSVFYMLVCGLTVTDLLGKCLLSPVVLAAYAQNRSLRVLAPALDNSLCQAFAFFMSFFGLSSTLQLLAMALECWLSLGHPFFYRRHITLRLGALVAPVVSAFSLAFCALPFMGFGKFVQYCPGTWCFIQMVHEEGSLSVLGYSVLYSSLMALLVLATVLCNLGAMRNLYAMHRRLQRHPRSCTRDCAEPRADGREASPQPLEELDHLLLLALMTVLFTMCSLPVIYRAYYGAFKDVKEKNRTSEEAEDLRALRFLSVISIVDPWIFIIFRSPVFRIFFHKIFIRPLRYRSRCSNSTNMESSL

Thromboxane A2 receptor = biological target: T2, Thromboxane A2 receptor (Homo sapiens, UniProt P21731); assay: Antagonist activity at prostanoid TP receptor; assay type: functional
T2 sequence (P21731 whole entry): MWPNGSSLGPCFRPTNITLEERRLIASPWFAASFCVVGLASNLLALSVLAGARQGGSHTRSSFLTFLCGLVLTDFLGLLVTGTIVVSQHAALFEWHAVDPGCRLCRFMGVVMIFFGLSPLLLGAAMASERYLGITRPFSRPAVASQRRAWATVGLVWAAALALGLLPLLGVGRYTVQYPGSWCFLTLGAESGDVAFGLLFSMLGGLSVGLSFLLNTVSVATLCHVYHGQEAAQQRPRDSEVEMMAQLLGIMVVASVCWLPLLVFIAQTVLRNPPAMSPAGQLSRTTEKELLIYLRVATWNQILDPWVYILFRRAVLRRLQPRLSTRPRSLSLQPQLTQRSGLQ

[2] = biological target: T3, Prostaglandin E2 receptor EP1 subtype (Homo sapiens, UniProt P34995); assay: Binding affinity to prostanoid receptor EP1 receptor
T3 sequence (P34995 whole entry): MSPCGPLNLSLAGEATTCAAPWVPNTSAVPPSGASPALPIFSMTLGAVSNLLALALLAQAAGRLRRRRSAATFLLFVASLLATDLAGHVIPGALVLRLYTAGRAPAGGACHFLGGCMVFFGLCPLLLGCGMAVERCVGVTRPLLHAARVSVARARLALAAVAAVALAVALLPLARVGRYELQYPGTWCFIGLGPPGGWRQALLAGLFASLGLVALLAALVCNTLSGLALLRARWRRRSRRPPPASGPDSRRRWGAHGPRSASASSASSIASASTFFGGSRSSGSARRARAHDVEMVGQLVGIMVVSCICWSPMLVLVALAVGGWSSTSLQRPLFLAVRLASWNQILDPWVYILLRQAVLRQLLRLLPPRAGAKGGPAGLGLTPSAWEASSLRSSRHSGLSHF

[3] = biological target: Prostaglandin E2 receptor EP2 subtype (Homo sapiens, UniProt P43116); assay: Binding affinity to prostanoid receptor EP2 receptor
[4] = biological target: T4, Prostaglandin E2 receptor EP3 subtype (Homo sapiens, UniProt P43115); assay: Binding affinity to prostanoid receptor EP3 receptor
T4 sequence (P43115 whole entry): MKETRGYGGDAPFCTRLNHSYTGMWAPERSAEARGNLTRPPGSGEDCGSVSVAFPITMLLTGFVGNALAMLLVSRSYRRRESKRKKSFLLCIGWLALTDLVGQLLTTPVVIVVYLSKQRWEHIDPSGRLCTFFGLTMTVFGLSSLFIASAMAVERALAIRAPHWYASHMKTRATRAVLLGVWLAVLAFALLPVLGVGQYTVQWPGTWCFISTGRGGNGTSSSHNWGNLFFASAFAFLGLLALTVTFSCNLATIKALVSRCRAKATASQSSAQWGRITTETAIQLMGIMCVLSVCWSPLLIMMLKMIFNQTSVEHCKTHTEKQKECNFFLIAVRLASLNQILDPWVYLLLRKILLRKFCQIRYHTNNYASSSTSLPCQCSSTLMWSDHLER

[5] = biological target: Prostaglandin E2 receptor EP4 subtype (Homo sapiens, UniProt P35408); assay: Binding affinity to prostanoid receptor EP4 receptor
[6] = biological target: Prostaglandin F2-alpha receptor (Homo sapiens, UniProt P43088); assay: Binding affinity to prostanoid receptor FP receptor
Prostacyclin receptor = Prostacyclin receptor (Homo sapiens, UniProt P43119); assay: Binding affinity to prostanoid receptor IP receptor
[7] = Selectivity ratio of Ki for prostanoid DP1 receptor to Ki for prostanoid EP3 receptor
[8] = biological target: T1, Prostaglandin D2 receptor; assay: Antagonist activity at prostanoid DP1 receptor in human platelet assessed as inhibition of PGD2 induced accumulation of cAMP; assay type: functional
Procedure, shortened: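 Human platelet-rich plasma; cAMP accumulation induced by PGD₂, measured with antagonist present; IC₅₀ reported.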

Homo sapiens = species: Homo sapiens; assay: Selectivity ratio of IC50 for prostanoid DP1 receptor to IC50 for TP receptor in human platelet
Procedure, shortened: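 Ratio of IC₅₀ values from two human platelet-rich plasma assays: PGD₂-induced cAMP accumulation (DP1) and U46619-induced platelet aggregation (TP).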

[9] = Chemical stability of compound in 0.01N HCl after 6 hrs; assay type: physicochemical; settings: read-out: Stability
Procedure, shortened: (§1)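 Compound incubated in 0.01 N HCl at 37 °C; percent of compound recovered after 2 h or 6 h.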

[10] = Chemical stability of compound in 0.01N HCl after 2 hrs; assay type: physicochemical; settings: read-out: Stability; procedure, shortened: as §1

Prostaglandin E2 receptor EP2 subtype, sequence (P43116 whole entry): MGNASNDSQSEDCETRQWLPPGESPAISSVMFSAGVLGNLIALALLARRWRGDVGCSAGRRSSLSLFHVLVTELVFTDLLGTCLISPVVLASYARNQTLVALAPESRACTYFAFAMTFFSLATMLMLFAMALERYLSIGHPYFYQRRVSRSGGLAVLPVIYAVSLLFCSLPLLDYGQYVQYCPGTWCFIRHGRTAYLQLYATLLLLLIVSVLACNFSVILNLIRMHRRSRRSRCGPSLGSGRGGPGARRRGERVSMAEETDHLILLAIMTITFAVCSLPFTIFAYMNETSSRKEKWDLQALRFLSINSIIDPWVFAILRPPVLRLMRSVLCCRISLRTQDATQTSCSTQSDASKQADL
Prostaglandin E2 receptor EP4 subtype, sequence (P35408 whole entry): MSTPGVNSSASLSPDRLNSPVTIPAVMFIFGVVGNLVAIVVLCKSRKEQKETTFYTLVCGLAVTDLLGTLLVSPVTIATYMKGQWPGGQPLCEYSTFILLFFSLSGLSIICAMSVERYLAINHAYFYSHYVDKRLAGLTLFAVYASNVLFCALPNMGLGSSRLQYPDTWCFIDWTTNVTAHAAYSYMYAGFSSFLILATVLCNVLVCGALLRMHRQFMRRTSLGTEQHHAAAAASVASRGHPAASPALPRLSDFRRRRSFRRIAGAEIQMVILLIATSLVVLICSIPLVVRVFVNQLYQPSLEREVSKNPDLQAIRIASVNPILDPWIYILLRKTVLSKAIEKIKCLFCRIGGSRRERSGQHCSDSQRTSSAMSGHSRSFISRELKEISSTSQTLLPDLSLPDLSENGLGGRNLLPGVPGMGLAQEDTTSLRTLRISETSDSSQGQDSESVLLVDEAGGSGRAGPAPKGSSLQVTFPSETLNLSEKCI
Prostaglandin F2-alpha receptor, sequence (P43088 whole entry): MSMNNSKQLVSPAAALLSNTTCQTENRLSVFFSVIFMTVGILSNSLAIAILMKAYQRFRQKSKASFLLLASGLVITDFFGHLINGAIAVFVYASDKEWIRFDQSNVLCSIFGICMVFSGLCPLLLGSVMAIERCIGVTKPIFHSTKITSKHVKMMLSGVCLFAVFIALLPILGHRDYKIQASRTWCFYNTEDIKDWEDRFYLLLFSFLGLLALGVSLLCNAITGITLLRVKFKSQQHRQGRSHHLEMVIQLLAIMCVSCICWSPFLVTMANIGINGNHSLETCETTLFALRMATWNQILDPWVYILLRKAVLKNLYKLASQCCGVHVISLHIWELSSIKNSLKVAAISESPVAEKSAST
Prostacyclin receptor, sequence (P43119 whole entry): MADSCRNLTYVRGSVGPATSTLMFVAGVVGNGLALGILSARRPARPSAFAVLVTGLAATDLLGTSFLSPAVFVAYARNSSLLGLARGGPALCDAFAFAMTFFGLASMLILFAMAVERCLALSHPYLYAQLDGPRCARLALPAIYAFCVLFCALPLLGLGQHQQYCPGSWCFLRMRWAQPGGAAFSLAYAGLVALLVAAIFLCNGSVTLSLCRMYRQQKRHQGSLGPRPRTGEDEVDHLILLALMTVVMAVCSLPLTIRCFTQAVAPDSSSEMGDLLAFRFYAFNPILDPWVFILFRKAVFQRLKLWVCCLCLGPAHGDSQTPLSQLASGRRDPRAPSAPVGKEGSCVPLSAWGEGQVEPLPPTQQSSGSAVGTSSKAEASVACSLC

SMILES | Ki [1] | Ki (Thromboxane A2 receptor) | further results
C[C@@H](c1ccc(C#N)cc1)n1c2c(c3cc(F)cc(S(C)(=O)=O)c31)CCC[C@@H]2CC(=O)O | 0.51 nM | 93 nM | –
C[C@@H](c1ccc(C(F)(F)F)cc1)n1c2c(c3cc(F)cc(S(C)(=O)=O)c31)CCC[C@@H]2CC(=O)O | 0.43 nM | 338 nM | Ki [2]: 4590 nM; Ki [3]: 2270 nM; Ki [4]: 830 nM; Ki [5]: 6610 nM; Ki [6]: 4320 nM; Ki (Prostacyclin receptor): 15500 nM; Ratio [7]: 1900; IC50 [8]: 2.5 nM; Ratio (Homo sapiens): 7760; remaining at 6 h [9]: 99.6%
CS(=O)(=O)c1cc(F)cc2c3c(n(Cc4ccc(Cl)cc4)c12)C(CC(=O)O)CCC3 (racemic) | 0.89 nM | 2.51 nM | –
C[C@@H](c1cccc(Cl)c1)n1c2c(c3cc(F)cc(S(C)(=O)=O)c31)CCC[C@@H]2CC(=O)O | 0.31 nM | 292 nM | –
CC(c1ccc(Cl)cc1)n1c2c(c3cc(F)cc(S(C)(=O)=O)c31)CCCC2CC(=O)O (single isomer, unassigned; fast eluting) | 12 nM | – | –
C[C@@H](c1ccccc1)n1c2c(c3cc(F)cc(S(C)(=O)=O)c31)CCC[C@@H]2CC(=O)O | 0.36 nM | 362 nM | –
CS(=O)(=O)c1cc(F)cc2c3c(n([C@@H](CF)c4ccc(Cl)cc4)c12)[C@@H](CC(=O)O)CCC3 | 0.39 nM | 138 nM | –
C[C@@H](c1ccc(F)cc1)n1c2c(c3cc(F)cc(S(C)(=O)=O)c31)CCC[C@@H]2CC(=O)O | 0.33 nM | 100 nM | –
C[C@@H](c1ccc(Cl)cc1)n1c2c(c3cc(F)cc(S(C)(=O)=O)c31)CCC[C@@H]2CC(=O)O | 0.75 nM | 184 nM | remaining at 2 h [10]: 79%
CC(c1ccc(Cl)cc1)n1c2c(c3cc(F)cc(S(C)(=O)=O)c31)CCCC2CC(=O)O (single isomer, unassigned; slow-eluting) | 1.3 nM | – | –
C[C@@H](c1ccc(S(C)(=O)=O)cc1)n1c2c(c3cc(F)cc(S(C)(=O)=O)c31)CCC[C@@H]2CC(=O)O | 16.5 nM | 1480 nM | –
C[C@@H](c1ccc(Cl)c(Cl)c1)n1c2c(c3cc(F)cc(S(C)(=O)=O)c31)CCC[C@@H]2CC(=O)O | 0.33 nM | 112 nM | –
C[C@@H](c1ccc(Cl)c(F)c1)n1c2c(c3cc(F)cc(S(C)(=O)=O)c31)CCC[C@@H]2CC(=O)O | 0.38 nM | 200 nM | –
C[C@@H](c1ccc(Br)cc1)n1c2c(c3cc(F)cc(S(C)(=O)=O)c31)CCC[C@@H]2CC(=O)O | 0.38 nM | 106 nM | –
C[C@@H](c1ccc(Cl)cc1F)n1c2c(c3cc(F)cc(S(C)(=O)=O)c31)CCC[C@@H]2CC(=O)O | 0.41 nM | 270 nM | –
CS(=O)(=O)c1cc(F)cc2c3c(n([C@H](c4ccc(Cl)cc4)C(F)F)c12)[C@@H](CC(=O)O)CCC3 | 0.36 nM | 130 nM | –
